The source made the active and inactive calls.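 Rule for the calls, unless noted: active = GFP response above 150% of the DMSO level; inconclusive = fewer than 70 events counted for a yeast strain; inactive = the rest.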

The nature of assay [1]: RPL19A-GFP modulators, yeast TOR pathway, confirmation, cell-based, S. cerevisiae, flow cytometry, cherry picks, mother/daughter gates (AID 2270;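 active = GFP response below 50% of the DMSO control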). As to conditions: S. cerevisiae RPL19A-GFP strain, 3 h, at 10 µM, stronger effect = lower value, 100 = same GFP as DMSO wells. (In general: Flow cytometry measures light scatter and fluorescence of single cells or particles in a stream.)
Assay [2] can be described thus: LAP4-GFP expression modulators in yeast, confirmation, cell-based, cherry picks, flow cytometry, mother/daughter gates (AID 2271;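 active = GFP response above 150% of the DMSO control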;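 note: ratio of sample to DMSO plate mean so 100% equals DMSO level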). As to conditions: S. cerevisiae LAP4-GFP strain, 3 h, at 10 µM, stronger effect = higher value, 100 means same as DMSO control. The gist of the method:
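material = Alexa 633-stained baker's yeast GFP-fusion strain | amount = 0.2 OD600 cells | schedule = 30 °C, 3 h compound incubation, rotating | signal = GFP by flow cytometry | measure = per-gate (all, mother, daughter) GFP response vs DMSO | controls = positive rapamycin (400 ng/mL), negative DMSO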

Assay [3] can be described thus: modulators of MEP2-GFP levels in yeast, confirmation, S. cerevisiae, flow cytometry GFP, cherry picks (AID 2272;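 active = GFP response above 150% of the DMSO control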;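 note: ratio of well signal to plate DMSO mean so 100% equals DMSO level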). As to conditions: S. cerevisiae MEP2-GFP strain, 3 h, at 10 µM, stronger effect = higher value.
Assay [4] in a line: AGP1-GFP expression modulators, hit retest, confirmation, cell-based, flow cytometry, S. cerevisiae, cherry picks (AID 2273).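 Note: median GFP channel fluorescence over the whole cell population gate.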 As to conditions: S. cerevisiae AGP1-GFP strain, 3 h, at 10 µM.
A short description of assay [5]: modulators of CIT2-GFP expression in yeast, confirmation, S. cerevisiae, GFP fusion, cherry picks, mother/daughter gates (AID 2274). As to conditions: S. cerevisiae CIT2-GFP strain, flow cytometry, 3 h, at 10 µM, stronger effect = higher value.
Setting [6] is: measured here: daughter cell gate.
The mark [7] stands for this setting: measured here: mother cell gate.
Setting [8] is: measured here: daughter cell gate response.
Where [9] appears, read: measured here: mother cell gate response.

In the case of `O=C(OCc1cccc([N+](=O)[O-])c1)c1cnccn1`, the GFP response vs DMSO in assay [1] is 98.5% (inactive); in assay [1] (setting [6]), 99.5%; in assay [1] (setting [7]) it was 97.1%; in assay [3], 103% (inactive). The GFP response relative to DMSO is 102% (inactive) in assay [2], 97.5% in assay [2] (setting [8]) and 105% in assay [2] (setting [9]). For the same compound, the GFP response, % of DMSO is 97% (inactive) in assay [4], 98.6% (inactive) in assay [5], 101% in assay [5] (setting [6]) and 96% in assay [5] (setting [7]).

Take `C=CCn1c(=O)c(C(=O)Nc2ccccc2O)c(O)c2ccccc21`: the GFP response vs DMSO in assay [1] was 99.8% (inactive); in assay [1] (setting [6]), 98.9%; in assay [1] (setting [7]), 101%; in assay [3] it was 105% (inactive). The GFP response relative to DMSO in assay [2] was 108% (inactive); in assay [2] (setting [8]) it was 106%; in assay [2] (setting [9]), 106%. Further, the GFP response, % of DMSO in assay [4] is 98.7% (inactive); in assay [5], 104% (inactive); in assay [5] (setting [6]), 105%; in assay [5] (setting [7]) it was 102%.

As for `COc1ccc(NC(=O)c2ccccc2NC(=O)c2ccccc2)cc1`, the GFP response vs DMSO in assay [1] is 98.4% (inactive); in assay [1] (setting [6]) it was 98.4%; in assay [1] (setting [7]), 99.2%; in assay [3] it was 96.2% (inactive). Moreover, the GFP response relative to DMSO was 91.5% (inactive) in assay [2], 94.4% in assay [2] (setting [8]) and 89.7% in assay [2] (setting [9]). The GFP response, % of DMSO in assay [4] was 102% (inactive); in assay [5], 103% (inactive); in assay [5] (setting [6]), 101%; in assay [5] (setting [7]) it was 102%.

On to `Cc1cc(NCCCN2CCOCC2)n2nc(C)c(-c3ccccc3)c2n1`, for which the GFP response vs DMSO in assay [1] was 95.8% (inactive); in assay [1] (setting [6]), 94.7%; in assay [1] (setting [7]) it was 94.4%; in assay [3], 99.3% (inactive). In addition, the GFP response relative to DMSO in assay [2] was 100% (inactive); in assay [2] (setting [8]), 97.5%; in assay [2] (setting [9]), 100%. The GFP response, % of DMSO in assay [4] was 100% (inactive); in assay [5], 101% (inactive); in assay [5] (setting [6]), 101%; in assay [5] (setting [7]), 100%.

For the compound `CCOC(=O)C1=C(Cc2ccc(F)cc2)C(=O)c2ccccc2C1=O`, the GFP response vs DMSO was 97.8% (inactive) in assay [1], 99.6% in assay [1] (setting [6]), 95.8% in assay [1] (setting [7]) and 106% (inactive) in assay [3]. For the same compound, the figures for the GFP response relative to DMSO in assay [2], in assay [2] (setting [8]) and in assay [2] (setting [9]) were 101% (inactive), 97.9% and 104%, respectively. Further, the GFP response, % of DMSO in assay [4] is 92.5% (inactive); in assay [5], 95% (inactive); in assay [5] (setting [6]) it was 96.4%; in assay [5] (setting [7]) it was 92.1%.

Take `S=c1[nH]nc(-c2ccco2)n1/N=C/C(Cl)=C/c1ccccc1`: the GFP response vs DMSO was 98.4% (inactive) in assay [1], 98.5% in assay [1] (setting [6]), 98.3% in assay [1] (setting [7]) and 112% (inactive) in assay [3]. The GFP response relative to DMSO in assay [2] was 129% (inactive); in assay [2] (setting [8]) it was 121%; in assay [2] (setting [9]), 131%. Also, the GFP response, % of DMSO was 95.6% (inactive) in assay [4], 97.8% (inactive) in assay [5], 100% in assay [5] (setting [6]) and 94.5% in assay [5] (setting [7]).

Turning to `CCCc1[nH]nc2c1C(c1ccc(OC(=O)c3ccco3)cc1)C(C#N)=C(N)O2` (configuration not stated), the GFP response vs DMSO in assay [1] is 99.9% (inactive); in assay [1] (setting [6]), 101%; in assay [1] (setting [7]) it was 101%; in assay [3] it was 124% (inactive). Moreover, the values for the GFP response relative to DMSO in assay [2], in assay [2] (setting [8]) and in assay [2] (setting [9]) were 91.9% (inactive), 92.2% and 91.6%, respectively. The GFP response, % of DMSO is 102% (inactive) in assay [4], 105% (inactive) in assay [5], 108% in assay [5] (setting [6]) and 105% in assay [5] (setting [7]).

Take `Cc1ccc(-c2noc(CCC(=O)Nc3ccccc3C)n2)cc1`: the GFP response vs DMSO is 98% (inactive) in assay [1], 97% in assay [1] (setting [6]), 96.5% in assay [1] (setting [7]) and 106% (inactive) in assay [3]. Moreover, the GFP response relative to DMSO in assay [2] is 111% (inactive); in assay [2] (setting [8]), 104%; in assay [2] (setting [9]) it was 112%. The GFP response, % of DMSO in assay [4] is 100% (inactive); in assay [5], 100% (inactive); in assay [5] (setting [6]), 101%; in assay [5] (setting [7]) it was 98.2%.

On to `CC(=O)Oc1c(C)cc(Cl)cc1C(=O)Nc1ccc([N+](=O)[O-])cc1Cl`, for which the GFP response vs DMSO is 97% (inactive) in assay [1], 96% in assay [1] (setting [6]), 98.2% in assay [1] (setting [7]) and 101% (inactive) in assay [3]. The GFP response relative to DMSO in assay [2] was 91.2% (inactive); in assay [2] (setting [8]) it was 92%; in assay [2] (setting [9]), 93%. The GFP response, % of DMSO in assay [4] is 97.9% (inactive); in assay [5], 90.9% (inactive); in assay [5] (setting [6]), 93.7%; in assay [5] (setting [7]), 89.8%.

`C/C(=N\NC(=O)c1cccc(Br)c1)c1ccc(Br)cc1`: the GFP response vs DMSO was 96.7% (inactive) in assay [1], 98.7% in assay [1] (setting [6]), 95% in assay [1] (setting [7]) and 103% (inactive) in assay [3]. Also, the GFP response relative to DMSO is 106% (inactive) in assay [2], 97.5% in assay [2] (setting [8]) and 107% in assay [2] (setting [9]). In addition, the GFP response, % of DMSO is 98.8% (inactive) in assay [4], 98.6% (inactive) in assay [5], 101% in assay [5] (setting [6]) and 98.2% in assay [5] (setting [7]).

For `COc1ccccc1-c1nnc(NC(=O)c2ccc(S(=O)(=O)N3CCCC3)cc2)o1`, the GFP response vs DMSO in assay [1] is 102% (inactive); in assay [1] (setting [6]), 101%; in assay [1] (setting [7]), 104%; in assay [3] it was 102% (inactive). Besides, the values for the GFP response relative to DMSO in assay [2], in assay [2] (setting [8]) and in assay [2] (setting [9]) were 96.2% (inactive), 98.7% and 97.2%, respectively. Also, the GFP response, % of DMSO in assay [4] was 98% (inactive); in assay [5] it was 107% (inactive); in assay [5] (setting [6]) it was 105%; in assay [5] (setting [7]) it was 107%.

Take `Fc1ccc(C2CC(c3ccccc3)n3ncnc3N2)cc1` (configuration not stated): the GFP response vs DMSO in assay [1] is 96.8% (inactive); in assay [1] (setting [6]), 95.3%; in assay [1] (setting [7]), 98%; in assay [3], 100% (inactive). The values for the GFP response relative to DMSO in assay [2], in assay [2] (setting [8]) and in assay [2] (setting [9]) were 93.8% (inactive), 94.1% and 97.2%, respectively. Moreover, the GFP response, % of DMSO in assay [4] was 94.3% (inactive); in assay [5] it was 92.6% (inactive); in assay [5] (setting [6]) it was 94.8%; in assay [5] (setting [7]), 91.2%.

Regarding `O=C(O)C1CCN(S(=O)(=O)c2ccc(Oc3ccccc3)cc2)CC1`, the GFP response vs DMSO in assay [1] was 98% (inactive); in assay [1] (setting [6]), 98.3%; in assay [1] (setting [7]) it was 98.8%; in assay [3], 104% (inactive). Further, the GFP response relative to DMSO was 97.7% (inactive) in assay [2], 97.9% in assay [2] (setting [8]) and 96.5% in assay [2] (setting [9]). Further, the GFP response, % of DMSO in assay [4] is 96.7% (inactive); in assay [5], 99.3% (inactive); in assay [5] (setting [6]), 100%; in assay [5] (setting [7]) it was 98%.

Take `O=C1c2ccsc2SCCN1Cc1ccc(Cl)cc1Cl`: the GFP response vs DMSO in assay [1] is 96% (inactive); in assay [1] (setting [6]), 94.2%; in assay [1] (setting [7]) it was 95.5%; in assay [3] it was 94.7% (inactive). Moreover, the GFP response relative to DMSO in assay [2] was 108% (inactive); in assay [2] (setting [8]) it was 107%; in assay [2] (setting [9]) it was 110%. Further, the GFP response, % of DMSO is 98.2% (inactive) in assay [4], 90.1% (inactive) in assay [5], 90.2% in assay [5] (setting [6]) and 91.9% in assay [5] (setting [7]).

As to `O=C1c2cccc3cccc(c23)C(=O)N1c1nccs1`, the GFP response vs DMSO was 103% (inactive) in assay [1], 102% in assay [1] (setting [6]), 104% in assay [1] (setting [7]) and 133% (inactive) in assay [3]. Also, the GFP response relative to DMSO in assay [2] was 116% (inactive); in assay [2] (setting [8]) it was 117%; in assay [2] (setting [9]), 112%. For the same compound, the GFP response, % of DMSO in assay [4] was 106% (inactive); in assay [5], 130% (inactive); in assay [5] (setting [6]), 132%; in assay [5] (setting [7]) it was 131%.

Turning to `CCOC(=O)Cc1csc(NC(=O)c2sc3nc4ccc(C)cc4cc3c2N)n1`, the GFP response vs DMSO was 98.8% (inactive) in assay [1], 98.1% in assay [1] (setting [6]), 100% in assay [1] (setting [7]) and 102% (inactive) in assay [3]. In addition, the GFP response relative to DMSO is 91.4% (inactive) in assay [2], 91% in assay [2] (setting [8]) and 95.2% in assay [2] (setting [9]). In addition, the GFP response, % of DMSO in assay [4] was 96.7% (inactive); in assay [5] it was 92.6% (inactive); in assay [5] (setting [6]) it was 94.8%; in assay [5] (setting [7]), 92.3%.

Take `Cn1c(=O)[nH]c(=O)c2c1nc(N1CCCCC1)n2CCOc1ccccc1`: the GFP response vs DMSO in assay [1] was 99% (inactive); in assay [1] (setting [6]), 99.5%; in assay [1] (setting [7]) it was 100%; in assay [3], 102% (inactive). Moreover, the GFP response relative to DMSO in assay [2] is 98.7% (inactive); in assay [2] (setting [8]), 100%; in assay [2] (setting [9]), 102%. Also, the GFP response, % of DMSO is 104% (inactive) in assay [4], 103% (inactive) in assay [5], 101% in assay [5] (setting [6]) and 103% in assay [5] (setting [7]).

The values are drawn from PubChem BioAssay.
